MrgX1 allo act: allosterically activates human MrgX1 receptor signaling; B-score at 10 µM; hit rate 0.63% among 310,000; Q96LB2; AID 588675; MrgX1-HEK293, Fluo-4 calcium flux, FDSS; active compounds read high;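 active = plate-corrected calcium response at least 3 library SD above typical, normal starting fluorescence, not activating the receptor alone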;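 note: compound read alongside a low EC10 to EC30 dose of BAM8-22 agonist; peak minus trough fluorescence over baseline measured at the second addition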
Target sequence (Q96LB2 whole entry, looked up): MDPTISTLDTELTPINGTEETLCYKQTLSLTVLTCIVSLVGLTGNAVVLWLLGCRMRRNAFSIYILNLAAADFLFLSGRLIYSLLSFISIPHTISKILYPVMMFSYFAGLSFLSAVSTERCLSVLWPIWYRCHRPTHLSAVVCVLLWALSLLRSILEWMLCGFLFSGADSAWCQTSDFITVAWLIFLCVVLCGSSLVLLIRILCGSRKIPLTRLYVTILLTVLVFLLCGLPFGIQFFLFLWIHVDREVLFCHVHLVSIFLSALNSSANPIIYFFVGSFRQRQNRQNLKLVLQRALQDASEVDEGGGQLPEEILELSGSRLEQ
MrgX1 antagonist: antagonists of human MrgX1 receptor. hit rate 1.3% among 310,000. AID 588676. B-score at 10 µM. Q96LB2. MRGX1-HEK293 calcium flux, Fluo-4, BAM8-22 antagonism; active compounds read low;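 active = calcium-response B-score plate-corrected more than 3 library SD below zero, starting fluorescence within 5 deviations, no agonist response on first addition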;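 note: peak minus trough fluorescence over baseline after final BAM8-22 challenge near maximal dose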
MrgX1 agonist: activates human MrgX1 receptor signaling; MrgX1-HEK293 cells, Fluo-4 calcium fluorescence, agonist mode; active compounds read high; B-score at 10 µM; hit rate 0.44% among 310,000; AID 588627;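 active = calcium response B-score plate-corrected fluorescence ratio at least 3 library SD, with starting fluorescence B-score inside 5 SD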
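System – MrgX1-expressing HEK293 cells · Incubation – cells plated overnight, dye loaded 0.5 h 37 °C, 0.5 h room temperature · Technique – kinetic Fluo-4 NW fluorescence of intracellular calcium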
RGS4 pot: RGS4 potentiation or activation. hit rate 0.92% among 310,000. B-score at 10 µM. HEK293 M3R/inducible RGS4, carbachol calcium flux Fluo4; active compounds read low;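 active = B-score of the integrated calcium signal more than 4 SD below the library mean, with starting fluorescence not abnormally high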;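 note: negative B-score means reduced calcium response which marks RGS4 activation or potentiation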
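Reagent: ECmax carbachol challenge; Test system: M3R-expressing HEK293 line, RGS4 induced by doxycycline; Schedule: overnight RGS4 induction, 30 min dye load 37 °C, 20 min compound RT; Detection: calcium dye Fluo4 fluorescence; Read-out: Agonist-evoked peak-minus-minimum fluorescence over baseline, integrated ratio, B score.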
RGS4 block: human RGS4 inhibition | P49798 | HEK293 M3R/RGS4 inducible, Fluo-4 calcium flux; active compounds read high; triggered by carbachol at its EC20 | B-score at 10 µM | hit rate 0.45% among 310,000;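 active = B-score, a plate-corrected calcium signal, over three deviations above library mean, with baseline fluorescence within five deviations of library mean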;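 note: RGS4 expression induced by doxycycline in cells with stable M3 receptor; B-score is computed from the integrated fluorescence ratio over baseline after carbachol; higher B-score means a larger calcium signal and so more RGS4 inhibition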
Target sequence (P49798 whole entry, looked up): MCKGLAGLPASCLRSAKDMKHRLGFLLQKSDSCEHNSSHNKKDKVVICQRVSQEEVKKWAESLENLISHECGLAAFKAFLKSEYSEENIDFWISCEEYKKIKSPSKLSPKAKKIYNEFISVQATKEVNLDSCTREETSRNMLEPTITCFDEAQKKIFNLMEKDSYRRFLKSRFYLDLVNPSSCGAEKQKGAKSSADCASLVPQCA
MrgX1 antag conf: confirmation of human MrgX1 receptor antagonists. hit rate 19% among 2,300. remaining BAM8-22 calcium response % of control (active compounds read low), % at 10 µM. MrgX1-HEK293, BAM8-22 calcium flux, Fluo-4; active compounds read low. shares compounds with MrgX1 antagonist;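 active = remaining agonist calcium response no higher than 100% minus 3 SD of agonist-only control wells, with starting fluorescence near control levels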;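 note: agonist BAM8-22 given at a near maximal EC90 to ECmax level; peak minus minimum fluorescence divided by baseline after agonist addition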
HEK293 Ca flux: activity in parental HEK293 cells lacking MrgX1. shares compounds with MrgX1 antagonist. AID 624111. Fluo-4 calcium fluorescence, FDSS. hit rate 2% among 4,000. fluorescence ratio F(max-min)/F0 at 10 µM;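 active = duplicate-averaged calcium fluorescence ratio at least three times the standard deviation of buffer wells, a nonspecific response in parental cells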
HEK293 Ca counter: counter-screen for MrgX1 allosteric activators: effect in parental HEK293 cells; shares compounds with MrgX1 antagonist; parental HEK293 calcium flux, Fluo-4 fluorescence ratio; active compounds read high; fluorescence ratio F(max-min)/F0 at 10 µM; hit rate 0.4% among 4,000;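 active = calcium fluorescence ratio, averaged over duplicates, at least 3 SD of the buffer-well ratio, meaning a nonspecific response in receptor-free cells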;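 note: untransfected parental HEK293 lacking MrgX1 used as counterscreen for MrgX1 allosteric activators; fluorescence change taken during the second addition on a kinetic imager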
HEK293 Ca cntr2: activity in parental HEK293 cells lacking MrgX1 receptor; Fluo-4 calcium fluorescence (FDSS); active compounds read high; shares compounds with MrgX1 antagonist; hit rate 8.7% among 4,000; fluorescence ratio F(max-min)/F0 at 10 µM;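 active = calcium fluorescence ratio at least three times the spread of buffer wells, meaning a non-specific response in parental cells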
An asterisk follows results filed as active; i = inactive; . = not tested or not shown. Rows were chosen to be rich in hits. Some 3.5% of all compounds tested hit in one or more screens of this group.

SMILES | MrgX1 allo act | MrgX1 antagonist | MrgX1 agonist | RGS4 pot | RGS4 block | MrgX1 antag conf | HEK293 Ca flux | HEK293 Ca counter | HEK293 Ca cntr2
Oc1cc(O)cc(-c2cc3ccc(O)cc3o2)c1 | i | -6* | i | i | i | i | i | i | i
Fc1cccc(Cc2noc(CN3CCSCC3)n2)c1 | i | i | i | i | i | . | . | . | .
Cc1sc2nc(CSc3ccccc3)nc(N3CCC(C(N)=O)CC3)c2c1C | i | -11* | i | i | i | i | i | i | i
COCCNC(=O)c1ccc(CN2CCC(Cc3ccccc3)CC2)cc1 | i | i | i | i | i | . | . | . | .
COc1ccc(-c2cnc(SCC(=O)Nc3ccc4c(c3)OCO4)n2Cc2ccco2)cc1 | . | . | . | i | i | . | . | . | .
CCOc1ccc(N2CC(C(=O)Nc3nnc(C4CCCCC4)s3)CC2=O)cc1 (configuration not stated) | i | i | i | i | i | . | . | . | .
Cn1cnnc1SCCC(=O)Nc1ccccc1 | i | i | i | i | i | . | . | . | .
COc1ccc(OC)c2sc(NC(=O)CCSc3ccccc3)nc12 | i | -8.8* | i | i | i | i | i | i | i
CCn1c2ccccc2c2cc(CN3CCN(S(=O)(=O)Cc4ccccc4)CC3)ccc21 | i | -8.1* | i | i | i | 80%* | i | i | i
CCc1ccc(C(=O)COC(=O)CNC(=O)c2cccs2)cc1 | i | -6.2* | i | i | i | i | i | i | i
CCOC(=O)CCc1c(C)nc2cc(-c3ccc(Cl)cc3)[nH]n2c1=O | i | -6* | i | i | i | i | i | i | i
Cc1cc2c(NC(=O)Nc3ccc(C(C)(C)C)cc3)cccc2nn1 | i | -6.9* | i | i | i | 78%* | i | i | i
CCC(Sc1ncccc1C(=O)O)C(=O)N1CCOCC1 (configuration not stated) | i | -6.8* | i | i | i | 80%* | i | i | i
COc1ccc(/C=C/C(O)=C(\C#N)c2nnc(N3CCOCC3)n2-c2ccccc2)cc1OC | i | i | i | i | i | . | . | . | .
Cc1ccc2nsnc2c1S(=O)(=O)N1CCN(Cc2ccc3c(c2)OCO3)CC1 | i | -7.5* | i | i | i | i | i | i | i
Cc1ccc2c(Cl)c(C(=O)NCC3CCCO3)sc2c1 (configuration not stated) | i | -4.6* | i | i | i | i | i | i | i
COc1ccc(Cl)cc1C(=O)OCC(=O)N(C)CC(=O)Nc1ccc(F)cc1 | i | i | i | i | i | . | . | . | .
Cc1ccc(S(=O)(=O)N(C)c2ccc(C(=O)N3CCN(Cc4ccc5c(c4)OCO5)CC3)cc2)cc1 | i | -5.2* | i | i | i | i | i | i | i
Cn1c(=O)[nH]c(=O)c2c1nc(SCC(=O)O)n2CCCc1ccccc1 | i | -6.9* | i | i | i | 84%* | i | i | i
Cc1nc2nc(-c3ccco3)[nH]n2c(=O)c1Cc1ccccc1 | i | i | i | i | i | . | . | . | .
Cc1ccccc1NS(=O)(=O)c1ccc2[nH]c(=O)[nH]c2c1 | i | -5.6* | i | i | i | i | i | i | i
COc1ccc(-c2csc(NC(=O)CSc3nc(C)nc4sc(C(=O)O)c(C)c34)n2)cc1 | i | -6.4* | i | i | i | 72%* | i | i | i
CCc1cccc(NC(=O)C2CCCN(c3ncnc4c3nc3n4CCCCC3)C2)c1 (configuration not stated) | i | i | i | i | i | . | . | . | .
Cc1ccc(NS(=O)(=O)c2ccc(N3C(=O)CCC3=O)cc2)cc1 | i | -5.4* | i | i | i | i | i | i | i
O=C(COc1ccc(Cl)cc1)NN=C1CCCCCCC1 | i | i | i | i | i | . | . | . | .
SMILES | MrgX1 allo act | MrgX1 antagonist | MrgX1 agonist | RGS4 pot | RGS4 block | MrgX1 antag conf | HEK293 Ca flux | HEK293 Ca counter | HEK293 Ca cntr2
CC(C)CN(C(=O)c1ccco1)C1CCS(=O)(=O)C1 (configuration not stated) | i | -4.9* | i | i | i | i | i | i | i
COc1ccc(C2=NOC(C(=O)NCCCn3ccnc3)C2)cc1 (configuration not stated) | i | i | i | i | i | . | . | . | .
O=C(NCCCCNC(=O)c1cccnc1Cl)c1cccnc1Cl | i | -4.8* | i | i | i | i | i | i | i
O=C(COc1ncnc2c(Cl)cc(Cl)cc12)Nc1cc([N+](=O)[O-])ccc1Cl | i | i | i | i | i | . | . | . | .
CCN1/C(=C/c2ccc3ccccc3[n+]2CCCS(=O)(=O)[O-])C=Cc2cc(C)ccc21 | i | i | i | i | i | . | . | . | .
O=C(Cn1c(NCCO)nc2ccccc21)NCC1CCCO1 (configuration not stated) | i | -4.7* | i | i | i | i | i | i | i
CC(c1ccccc1)n1c(SCC(=O)Nc2ccccc2)n[nH]c1=O (configuration not stated) | i | i | i | i | i | . | . | . | .
Cc1ccc(-c2ccc(SCC(=O)Nc3cc(C)on3)nn2)cc1 | i | i | i | i | i | . | . | . | .
CN(C)CCN(C(=O)C1CCN(S(=O)(=O)c2cccs2)CC1)c1nc2c(F)cccc2s1 | i | i | i | i | i | . | . | . | .
COC(=O)c1ccccc1NC(=O)c1ccc2c(c1)OCCCO2 | i | -10* | i | i | i | i | i | i | i
COc1cccc(C2=Nn3c(nnc3-c3ccccc3O)SC2)c1 | i | i | i | i | i | . | . | . | .
CC(=O)Nc1cccc(C(=O)/C=C/c2ccc[nH]2)c1 | i | i | i | i | i | . | . | . | .
CCn1c(SCC(=O)Nc2ccc3c(c2)OCCO3)nnc1C1CC1 | i | i | i | i | i | . | . | . | .
O=C(O)CCC(=O)NCc1ccc(F)cc1 | i | -6.3* | i | i | i | i | i | i | i
CCOc1cc(-c2c(C#N)c(N)nc3c2CCCC3C)ccc1O (configuration not stated) | i | -4.7* | i | i | i | i | i | i | i
CCOC(=O)C1=C(CC)Nc2ccccc2N=C1NC(=O)Nc1ccc(Cl)c(Cl)c1 | i | -6.1* | i | i | i | 50%* | i | i | i

High-throughput results: PubChem BioAssay, Johns Hopkins Ion Channel Center
